Assay results as given in ChEMBL document CHEMBL4311975, “Exploration of the antibiotic potentiating activity of indolglyoxylpolyamines” (Eur J Med Chem, 2019).
pIC50: −log10 of the molar value. Values after ≈ are worked out from the molar mass of the structure shown.

Columns and labels:
Candida albicans = test: Antifungal activity against Candida albicans ATCC 90028 assessed as growth inhibition incubated for 36 hrs by resazurin dye based assay; format: functional; settings: ATCC 90028, 36 h
How it was run: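 Yeast was grown 3 days on YPD agar at 30 °C. Colonies were suspended and diluted in YNB broth to 2.5×10^3 CFU/mL, then added to two-fold compound dilutions (0.008–32 μg/mL final), in duplicate. Plates stood 36 h at 35 °C without shaking. Means, n = 2.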

Cryptococcus neoformans = test: Antifungal activity against Cryptococcus neoformans ATCC 208821 assessed as growth inhibition incubated for 36 hrs by resazurin dye based assay; format: functional; settings: ATCC 208821, 36 h
How it was run: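 Cryptococcus was grown 3 days on YPD agar at 30 °C, suspended, and diluted in YNB broth to 2.5×10^3 CFU/mL. Cells were exposed to 0.008–32 μg/mL compound (final), in duplicate, for 36 h at 35 °C without shaking. Resazurin (0.006% final) was added for a further 3 h. MIC was read from absorbance at OD570–600. Means, n = 2.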

Pseudomonas aeruginosa [1] = test: Antibacterial activity against Pseudomonas aeruginosa ATCC 27853 assessed as growth inhibition incubated for 18 hrs by broth dilution method; format: functional
How it was run: (§1)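 Broth microdilution following CA-SFM recommendations. Inoculum was 10^5 CFU in Mueller-Hinton broth with two-fold serial drug dilutions. Plates were incubated 18 h at 37 °C. MIC was the lowest concentration giving complete inhibition of visible growth. Values are means, n = 3.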

Escherichia coli = test: Antibacterial activity against Escherichia coli ATCC 25922 assessed as growth inhibition incubated for 18 hrs by broth dilution method; format: functional; how it was run: as §1
Klebsiella pneumoniae = test: Antibacterial activity against Klebsiella pneumoniae ATCC 700603 assessed as growth inhibition incubated for 18 hrs by resazurin dye based assay; format: functional
How it was run: (§2)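 Overnight cultures were diluted 40-fold in MHB and grown 1.5–2 h at 37 °C to mid-log phase. Cells were added at 5×10^5 CFU/mL final to two-fold compound dilutions (0.008–32 μg/mL final), in duplicate, for 18 h at 37 °C. Resazurin (0.001% final) was added for 2 h and MIC read by eye. Means, n = 2.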

Acinetobacter baumannii = test: Antibacterial activity against Acinetobacter baumannii ATCC 19606 assessed as growth inhibition incubated for 18 hrs by resazurin dye based assay; format: functional; settings: ATCC 19606 = CIP 70.34 = JCM 6841, 18 h; how it was run: as §2
Staphylococcus aureus = test: Antibacterial activity against Staphylococcus aureus ATCC 25923 assessed as growth inhibition incubated for 18 hrs by broth dilution method; format: functional; settings: ATCC 25923, 18 h; how it was run: as §1
[2] = Hemolytic activity against Sprague-Dawley rat RBC assessed as release of hemoglobin at 50 uM incubated for 1 hr relative to control; format: ADME, cell-based, Erythrocyte; settings: red blood cells (erythrocytes), read-out: Activity
How it was run: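 Fresh Sprague-Dawley rat erythrocytes were washed in saline and resuspended at 2% v/v. Cells were incubated with compound in DMSO/PBS for 1 h at 37 °C, then centrifuged at 200 g, and supernatant absorbance read at 540 nm. Results were normalised to DMSO/PBS (0%) and 0.1% Triton X-100 (100%). Single-point testing used 50 μM; HC50 came from 10-point curves. Means of three experiments.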

[3] = Cytotoxicity against human HEK293 cells measured after 20 hrs by resazurin dye based fluorescence assay; format: cell-based
How it was run: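 HEK293 cells, 5,000/well in DMEM with 10% FBS, were exposed to compound for 20 h at 37 °C, 5% CO2. Resazurin (100 μM final) was added for 3 h, then fluorescence read at ex 560/em 590. Signal was normalised to tamoxifen (74 μg/mL, 0%) and untreated growth (100%), and CC50 came from dose-response fitting. Top dose 32 μg/mL. Means, n = 2.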

Pseudomonas aeruginosa [4] = test: Potentiation of doxycycline-induced antibacterial activity against Pseudomonas aeruginosa ATCC 27853 assessed as concentration required to restore 2 ug/ml doxycycline activity measured after 18 hrs; format: functional
How it was run: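 Inoculum was 5×10^5 CFU in MHB with two-fold serial dilutions of adjuvant plus fixed doxycycline at 2 μg/mL. […] Repeated independently in triplicate.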

[5] = test system: Staphylococcus intermedius; test: Antibacterial activity against Staphylococcus intermedius 1051997 assessed as growth inhibition incubated for 18 hrs by broth dilution method; format: functional; settings: Staphylococcus intermedius, 1051997, 18 h; how it was run: as §1
L6 = test: Cytotoxicity against rat L6 cells measured after 72 hrs by alamar blue assay; format: cell-based; settings: L6, 72 h
How it was run: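 Rat L6 myoblasts, 4×10^4/well in RPMI 1640 with L-glutamine and 10% FBS, received seven 3-fold dilutions (90 to 0.123 μg/mL) for 72 h. Alamar Blue was added for 2 h and fluorescence read at ex 536/em 588 nm. Podophyllotoxin served as reference. Means, n = 2.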

[6] = Klebsiella pneumoniae, 700603, 18 h

Compound | MIC (Candida albicans) | MIC (Cryptococcus neoformans) | MIC (Pseudomonas aeruginosa [1]) | MIC (Escherichia coli) | MIC (Klebsiella pneumoniae) | MIC (Acinetobacter baumannii) | MIC (Staphylococcus aureus) | hemolysis at 1 h, 50 µM [2] | CC50 at 20 h [3] | Activity (Pseudomonas aeruginosa [4]) | MIC [5] | MIC (Pseudomonas aeruginosa [1]; ATCC 27853, 18 h) | MIC (Escherichia coli; ATCC 25922, 18 h) | pIC50 (L6) | MIC (Klebsiella pneumoniae; [6])
OC(Cn1cncn1)(Cn1cncn1)c1ccc(F)cc1F [FLUCONAZOLE] | 0.125 µg/mL | 8 µg/mL |  |  |  |  |  |  |  |  |  |  |  |  | 
COLISTIN |  |  | 1 µM | 2 µM | 0.25 µg/mL |  |  |  |  |  |  |  |  |  | 
Cc1cccc2c(C(=O)C(=O)NCCCNCCCCNCCCNC(=O)C(=O)c3c[nH]c4c(C)cccc34)c[nH]c12.O=C(O)C(F)(F)F.O=C(O)C(F)(F)F | > 40 µM | 10 µM |  |  |  | > 40 µM | 25 µM | 0.1% | > 40 µM | 6.25 µM | 12.5 µM | > 200 µM | > 200 µM | 4.22 | > 40 µM
Cc1ccc2[nH]cc(C(=O)C(=O)NCCCNCCCCNCCCNC(=O)C(=O)c3c[nH]c4ccc(C)cc34)c2c1.O=C(O)C(F)(F)F.O=C(O)C(F)(F)F | > 40 µM | 10 µM |  |  |  | > 40 µM | 25 µM | 0.3% | > 40 µM | 6.25 µM | > 200 µM | 100 µM | 200 µM | 4.20 | > 40 µM
COc1cc([C@@H]2c3cc4c(cc3[C@H](O)[C@H]3COC(=O)[C@H]23)OCO4)cc(OC)c1OC [PODOFILOX] |  |  |  |  |  |  |  |  |  |  |  |  |  | 7.74 | 
COC(=O)c1cccc2c(C(=O)C(=O)NCCCNCCCCNCCCNC(=O)C(=O)c3c[nH]c4c(C(=O)OC)cccc34)c[nH]c12.O=C(O)C(F)(F)F.O=C(O)C(F)(F)F | > 36 µM | 9 µM |  |  |  | > 36 µM | 25 µM | 15% | 3.78 µM | 6.25 µM | > 200 µM | 200 µM | 200 µM | 4.46 | > 36 µM
COc1ccc2[nH]cc(C(=O)C(=O)NCCCNCCCCNCCCNC(=O)C(=O)c3c[nH]c4ccc(OC)cc34)c2c1 | > 38.4 µM | 19.2 µM |  |  |  | > 38.4 µM | 100 µM (≈ 60.5 µg/mL) | 0% | > 38.4 µM | 12.5 µM | 50 µM (≈ 30.2 µg/mL) | > 200 µM | > 200 µM | 4.25 | > 38.4 µM
O=C(NCCCNCCCCNCCCNC(=O)C(=O)c1c[nH]c2c(Cl)cccc12)C(=O)c1c[nH]c2c(Cl)cccc12.O=C(O)C(F)(F)F.O=C(O)C(F)(F)F | > 38.1 µM | 19.1 µM |  |  |  | > 38.1 µM | 50 µM | 1.1% | 31.6 µM | 25 µM |  | 200 µM | 200 µM | 5.13 | > 38.1 µM
N#Cc1ccc2[nH]cc(C(=O)C(=O)NCCCNCCCCNCCCNC(=O)C(=O)c3c[nH]c4ccc(C#N)cc34)c2c1.O=C(O)C(F)(F)F.O=C(O)C(F)(F)F | > 38.9 µM | 38.9 µM |  |  |  | > 38.9 µM | 100 µM | 0% | > 38.9 µM | 50 µM | > 200 µM | > 200 µM | > 200 µM | 4.43 | > 38.9 µM
COC(=O)c1ccc2[nH]cc(C(=O)C(=O)NCCCNCCCCNCCCNC(=O)C(=O)c3c[nH]c4ccc(C(=O)OC)cc34)c2c1.O=C(O)C(F)(F)F.O=C(O)C(F)(F)F | > 36 µM | > 36 µM |  |  |  | > 36 µM | 100 µM | 0% | > 36 µM | 25 µM | 6.25 µM | 200 µM | 200 µM | 4.38 | > 36 µM
COc1ccc2c(C(=O)C(=O)NCCCNCCCCNCCCNC(=O)C(=O)c3c[nH]c4cc(OC)ccc34)c[nH]c2c1 | > 38.4 µM | 19.2 µM |  |  |  | > 38.4 µM | > 100 µM | 0% | > 38.4 µM | 50 µM | > 100 µM | > 100 µM | > 100 µM | 4.27 | > 38.4 µM
COC(=O)c1ccc2c(C(=O)C(=O)NCCCNCCCCNCCCNC(=O)C(=O)c3c[nH]c4cc(C(=O)OC)ccc34)c[nH]c2c1.O=C(O)C(F)(F)F.O=C(O)C(F)(F)F | > 36 µM | 9 µM |  |  |  | > 36 µM | > 200 µM | 0.6% | > 36 µM | 25 µM | 12.5 µM | > 200 µM | > 200 µM | 4.20 | > 36 µM
O=C(NCCCNCCCCNCCCNC(=O)C(=O)c1c[nH]c2cc(Cl)ccc12)C(=O)c1c[nH]c2cc(Cl)ccc12.O=C(O)C(F)(F)F.O=C(O)C(F)(F)F | 38.1 µM | 4.8 µM |  |  |  | 38.1 µM | 6.25 µM | 11.6% | 19.1 µM | 6.25 µM | 3.12 µM | 100 µM | 50 µM | 4.48 | 38.1 µM
O=C(NCCCNCCCCNCCCNC(=O)C(=O)c1c[nH]c2cc(F)ccc12)C(=O)c1c[nH]c2cc(F)ccc12.O=C(O)C(F)(F)F.O=C(O)C(F)(F)F | > 39.6 µM | 19.8 µM |  |  |  | > 39.6 µM | 100 µM | 0.3% | 12.5 µM | 25 µM | > 200 µM | > 200 µM | > 200 µM | 4.16 | > 39.6 µM
O=C(NCCCNCCCCNCCCNC(=O)C(=O)c1c[nH]c2ccccc12)C(=O)c1c[nH]c2ccccc12 | > 41.4 µM | 10.3 µM |  |  |  | > 41.4 µM | > 100 µM | 0% | > 41.5 µM | >50 µM | > 100 µM | > 100 µM | > 100 µM | 4.22 | > 41.4 µM
O=C(NCCCNCCCCNCCCNC(=O)C(=O)c1c[nH]c2cc(C(F)(F)F)ccc12)C(=O)c1c[nH]c2cc(C(F)(F)F)ccc12.O=C(O)C(F)(F)F.O=C(O)C(F)(F)F | 35.2 µM | 4.4 µM |  |  |  | > 35.2 µM | 50 µM | 3.2% | 3.36 µM | 100 µM | 50 µM | 200 µM | 100 µM | 4.50 | 35.2 µM
CN[C@@H]1[C@H](O[C@H]2[C@H](O[C@H]3[C@H](O)[C@@H](O)[C@H](N=C(N)N)[C@@H](O)[C@@H]3N=C(N)N)O[C@@H](C)[C@]2(O)C=O)O[C@@H](CO)[C@H](O)[C@H]1O [STREPTOMYCIN] |  |  |  |  |  |  | 21.5 µM (≈ 12.5 µg/mL) |  |  |  | 10.7 µM (≈ 6.22 µg/mL) | 21.5 µM (≈ 12.5 µg/mL) | 21.5 µM (≈ 12.5 µg/mL) |  | 
O=C(NCCCNCCCCNCCCNC(=O)C(=O)c1c[nH]c2ccc(Cl)cc12)C(=O)c1c[nH]c2ccc(Cl)cc12.O=C(O)C(F)(F)F.O=C(O)C(F)(F)F | 38 µM | > 38 µM |  |  |  | > 38 µM | > 200 µM | 0% | 4.73 µM | 14.9 µM |  | > 100 µM | > 200 µM | 4.70 | > 38 µM
